Shown are actives, neighbours in structure and some others; about 6.7% of the full set was active somewhere.
Beta apoptosis: inhibitors of cytokine-induced beta cell apoptosis, primary screen, luminescence | protection from apoptosis, % (test concentration not listed) | 300,000 compounds, 0.8% hits | INS-1E cytokine-induced death, ATP luminescence, 48 h; percent of positive-control rescue, neutral wells zero | AID 435005, 2010;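 active = Every replicate reaches about 75%, or at least half do and their mean reaches it too, limit read from the data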;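 note: 0% = cytokine-treated negative control wells and 100% = positive control rescue; higher means more ATP so stronger rescue from cytokine killing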
CHOP inhibitor: inhibitors of CHOP promoter induction, primary screen, cell-based, unfolded protein response, luciferase reporter | CHO-K1 CHOP-promoter luciferase, tunicamycin-induced, 15-18 h | inhibition, % at 10 µM | 220,000 compounds, 3.8% hits | AID 2732, 2010;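 active = compounds that reduced the stress-induced luciferase reporter signal by more than about 70% of percent inhibition, limit read from the data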;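 note: 0% = tunicamycin plus vehicle and 100% = wells without tunicamycin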
PREPL inhibitor: PREPL enzyme inhibitors, primary screen, biochemical, fluorescence polarization. inhibition, % at 5.96 µM. recombinant PREPL, fluorescence polarization activity-based probe. 320,000 compounds, 0.68% hits. AID 2751, 2010. Prolyl endopeptidase-like (Homo sapiens), Q4J6C6; in the data active = inhibition above about 43%;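 note: 0% = enzyme with DMSO and 100% = wells lacking enzyme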
Target sequence (Q4J6C6 whole entry, looked up): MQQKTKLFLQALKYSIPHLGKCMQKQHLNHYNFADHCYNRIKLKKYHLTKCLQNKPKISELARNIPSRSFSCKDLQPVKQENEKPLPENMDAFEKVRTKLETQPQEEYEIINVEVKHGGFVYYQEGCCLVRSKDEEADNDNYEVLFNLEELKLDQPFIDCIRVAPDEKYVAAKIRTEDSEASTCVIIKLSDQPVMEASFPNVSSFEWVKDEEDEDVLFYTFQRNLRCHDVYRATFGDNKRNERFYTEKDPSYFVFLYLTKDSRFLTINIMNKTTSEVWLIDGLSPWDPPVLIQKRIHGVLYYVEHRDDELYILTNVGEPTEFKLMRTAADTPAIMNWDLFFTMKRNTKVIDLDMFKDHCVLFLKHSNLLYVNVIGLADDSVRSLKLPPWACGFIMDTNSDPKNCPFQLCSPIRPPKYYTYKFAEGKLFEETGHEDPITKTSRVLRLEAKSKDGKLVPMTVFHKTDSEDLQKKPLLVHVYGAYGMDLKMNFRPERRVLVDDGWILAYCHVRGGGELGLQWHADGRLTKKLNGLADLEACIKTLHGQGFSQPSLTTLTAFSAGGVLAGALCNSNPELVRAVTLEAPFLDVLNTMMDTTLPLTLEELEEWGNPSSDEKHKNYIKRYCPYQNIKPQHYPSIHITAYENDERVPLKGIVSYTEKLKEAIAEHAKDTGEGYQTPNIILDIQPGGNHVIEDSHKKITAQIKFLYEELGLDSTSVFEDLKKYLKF
CSC inhib: cancer stem cell viability inhibitors, primary screen, luminescence | AID 2717, 2010 | 300,000 compounds, 1.1% hits | cancer stem cell-like cells viability | inhibition, % at 7.5 µM; in the data active = inhibition above about 75%; tested in HMLE shEcad cells
GRIN3A LBD mod: binders of NR3A ligand-binding domain, primary screen, biophysical, differential scanning fluorimetry, uHTS. Glutamate receptor ionotropic, NMDA 3A (GRIN3A) ligand-binding domain. NR3A LBD differential scanning fluorimetry, Tm shift; 0% = protein alone, 100% = glycine-bound protein. Tm shift relative to glycine control, % at 25 µM. 340,000 compounds, 2.5% hits. AID 1259313, 2017;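 active = melting temperature shift of at least 10% of the positive control shift, at one fixed dose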
T cruzi repl: inhibitors of intracellular T. cruzi growth, primary screen, luminescence, NIH3T3 host cells; T. cruzi beta-gal in NIH3T3, 90 h; inhibition, % (test concentration not listed); AID 1885, 2009; 300,000 compounds, 1.4% hits;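 active = mean inhibition across valid replicates above about 55%, limit read from the data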;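 note: signal also drops with host cell toxicity which is not excluded here; 0% = plate median of DMSO wells and 100% = zero luminescence signal; higher percent means less beta-gal luminescence so fewer parasites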
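Read-out: Parasite load inhibition, % | Test system: Mouse NIH/3T3 fibroblasts infected with β-gal-expressing T. cruzi Tulahuen C4 | Amount: 5,000 cells/well | Medium: DMEM, 2% fetal bovine serum | Signal: GalScreen β-gal luminescence, detergent lysis, 60 min | Timing: 3 h attach, ≥90 h co-culture | Also added: Tulahuen C4 trypomastigotes, 5000/well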
Starred values were filed as active, the others as inactive; ? = inconclusive; · = not tested or not shown.

SMILES	Beta apoptosis	CHOP inhibitor	PREPL inhibitor	CSC inhib	GRIN3A LBD mod	T cruzi repl
CCN(CC)S(=O)(=O)c1ccc(OC(C)C)c(NC(=O)C2=COCCO2)c1	5	·	-3	-18	-2	11
CCOc1cc(N2CCOCC2)c(OCC)cc1NC(=O)COC(=O)CCOc1ccc(C)cc1	-27	·	12	-2	1	-3
C/C(=N\NC(=O)c1ccc(Cl)c(Cl)c1)c1ccccn1	93*	·	·	81*	·	60*
COc1cc(/C=C(\C#N)c2nc3ccccc3[nH]2)ccc1OC(=O)c1ccco1	-5	27	80*	17	9	13
Cc1ccc2c(Cl)c(Cc3ccccc3)c(=S)[nH]c2n1	·	·	·	·	-2	·
O=C(O)/C=C\C(=O)Nc1ccc(N2CCN(c3cccc(Cl)c3)CC2)cc1	-2	4	28	42	2	-7
CCC(C(=O)OCC(=O)N1C(C)CCCC1C)c1ccccc1 (centres undefined)	-5	·	5	-2	-4	9
O=C(CN1CCN(C(=O)C2COc3ccccc3O2)CC1)Nc1ccccc1 (centres undefined)	-5	7	3	-11	-1	·
Cc1ccc2nc(CSc3nc(C)cc(C)c3C#N)[nH]c2c1	9	24	58*	-4	-15	13
COc1ccc(-c2nn(-c3ccccc3)cc2/C=N/O)cc1	-15	·	10	21	-1	19
C/C(Cc1ccccc1)=N\NC(=O)c1ccccn1	-4	·	·	-2	1	-8
O=C(CSC1=N/C(=C/c2ccco2)C(=O)N1c1ccc(OC(F)F)cc1)NC1CCS(=O)(=O)C1 (centres undefined)	-1	17	11	-10	0	-2
CC(C)C[C@H](NC(=O)c1nc[nH]c1C(=O)NCC(=O)OC(C)(C)C)C(=O)OC(C)(C)C	0	84*	17	-4	-7	4
c1ccc(Nc2nnc(SCc3cccc4ccccc34)s2)cc1	-1	3	-6	·	11*	21
Cc1ccc(-n2nnnc2CNC(=O)c2ccc([N+](=O)[O-])o2)cc1C	-23	·	-1	9	0	57*
CCCC[n+]1ccn(C2=C([O-])c3ccccc3C(=O)/C2=N\S(=O)(=O)c2ccccc2)c1	46	-3	15	20	0	1
O=C(N/N=C/c1c(Nc2cccc(C(F)(F)F)c2)nc2ccccn2c1=O)c1ccccc1[N+](=O)[O-]	5	38	12	-2	10*	25
COc1cc(/C=C2/CC/C(=C/c3ccc(O)c(OC)c3)C2=O)ccc1O	15	22	17	48	14*	-4
Cc1cccc(-c2nnc3sc(-c4ccccc4)nn23)c1	2	77*	9	-16	0	5
CCOC(=O)c1c(-c2ccc(C)o2)csc1NC(=O)CSc1nnc(C)s1	-3	27	-21	0	1	27
COc1ccc(-c2cc(-c3ccc(C)cc3)n[nH]2)c(O)c1	-2	·	-1	10	31*	4
CCC(=O)Nc1ccc(NC(=O)CSc2nnnn2-c2ccc3c(c2)OCCO3)cc1	4	49	-1	5	0	43
COC(=O)Cc1[nH]n(-c2nc3ccccc3s2)c(=O)c1C(C)=Nc1ccc(Cl)cc1	7	83*	-3	69	1	-10
Cc1nnc(SCC(=O)N2CCC(Cc3ccccc3)CC2)n(N)c1=O	-5	29	-15	-11	11*	14
CCn1c(C)cs/c1=N\C(=S)Nc1ccccc1C	41	15	-9	2	-4	-24
SMILES	Beta apoptosis	CHOP inhibitor	PREPL inhibitor	CSC inhib	GRIN3A LBD mod	T cruzi repl
C[C@@H]1CN([C@H](C)CO)C(=O)c2cc(NC(=O)Nc3ccc(C(F)(F)F)cc3)ccc2O[C@H]1CN(C)S(=O)(=O)c1cccs1	?	·	5	·	17*	·
COC(=O)CSc1nc(C)c(C(C)=O)cc1C#N	1	14	-1	-9	-8	-9
O=C(Nc1ccc(-c2cn3c(n2)SCC3)cc1)c1ccc2ccccc2n1	2	-14	9	-7	22*	24
CC(C)C(=O)Nc1ccc(NC(=O)c2cc3ccccc3o2)cc1	10	-13	7	11	3	1
CC1=Nc2ccccc2/C1=C/c1sc(=N)n(-c2nccs2)c1O	57	-33	4	111*	2	63*
Cc1cc(NC(=O)c2ccc(Cl)c(S(=O)(=O)N3CCCCC3)c2)no1	-2	·	8	-6	4	-20
CCC(C)(C(=O)NC1CCCCC1)N(C(=O)C1CCC(=O)N1)c1ccc(C)cc1 (centres undefined)	·	71*	-2	4	1	·
CC1(C)CC2CC(C)(CN2C(=O)c2cc(-c3ccc(O)cc3)on2)C1 (centres undefined)	5	·	-6	87*	-7	17
CCOC(=O)c1ccccc1NC(=O)c1cn(CC)c2nc(C)ccc2c1=O	-1	·	7	31	1	6
CN(C)S(=O)(=O)c1cccc(NC(=O)COC(=O)c2cc(-c3cccc(Br)c3)nc3ccccc23)c1	4	27	-21	-8	22*	-1
O=c1cc(-c2ccc(Cl)cc2)[nH]c2ccccc12	17	22	-10	3	0	12
COc1c(NC=O)c2c(c([N+](=O)[O-])c1OC)C(=O)OC2	·	·	·	·	-1	·
COc1ccc(CCNc2nc(-c3ccc(F)cc3)c(CC(=O)O)s2)cc1OC	·	·	4	5	-1	29
Cc1ccc(C(=O)Nc2ccccc2C(=O)N2CC3(C)CC2CC(C)(C)C3)cc1 (centres undefined)	·	93*	5	-17	-2	9
COc1ccc(-c2nc(/C=C3\C(C)=Nc4ccccc43)c(O)o2)cc1	1	6	25	7	-4	-14
S=C(Nc1ccccc1)Nc1ccc2cn[nH]c2c1	-18	3	31	-19	9	-11
Cc1ccc(NC(=O)C2CCCN2C(=O)OCc2ccccc2)cc1F (centres undefined)	1	·	-1	-11	1	-5
CCCCN(CC)CCNC(=O)c1cn(-c2ccc(Cl)cc2)c(=O)c2ccccc12	10	44	-97	-9	-3	68*
COc1ccc(S(=O)(=O)N2CCN(c3ccccc3OC)CC2)cc1C(=O)N1CCCCC1	0	·	7	-7	2	7
Cc1cccc2c(N)c3c(nc12)N(C)CC3	13	·	-9	-12	16*	8
CC(=O)n1cc(N(C(=O)CCl)c2ccccc2)c2ccccc21	-24	107*	-3	23	1	11
CCOc1ccc(NC(=O)CN(C)C(=O)c2ccccc2-n2cnnn2)cc1OCC	-1	·	-3	-9	1	4
